# In ChEMBL document CHEMBL1221230, “Inhibition of eukaryotic translation elongation by cycloheximide and lactimidomycin” (Nat Chem Biol, 2010):
# Active and inactive are the calls of the source. The rule behind the calls is not given here.
# Columns and labels:
# Saccharomyces cerevisiae [1] = test: Antimicrobial activity against Saccharomyces cerevisiae J47alpha; format: functional, organism-based
# Outline: (§1)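 Four isogenic S. cerevisiae strain pairs, each differing only by presence or absence of cyh2, exposed to varying compound concentrations; growth read by optical density; IC50 derived per strain, resistance as ratio between paired strains.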
# Saccharomyces cerevisiae [2] = test: Fold resistance, ratio of IC50 for Saccharomyces cerevisiae BY740 expressing ribosomal protein cyh2 and harboring mutation in rpl28 to IC50 for Saccharomyces cerevisiae […]; format: functional; outline: as §1
# MCF7 = test: Anticancer activity against human MCF7 cells after 24 hrs by [3H]thymidine incorporation assay; format: functional, cell-based
# [3] = Inhibition of elF4A-mediated renilla luciferase translational activity at 0.02 to 5 uM in presence of EMCV IRES element
# [4] = target: Elongation factor 2 (Homo sapiens) (UniProt P13639); test: Inhibition of eEF2-mediated tRNA translocation assessed as induction of dipeptide accumulation by TLC
# MDA-MB-231 = test: Antitumor activity against human MDA-MB-231 cells xenografted in nude mouse assessed as inhibition of tumor growth at 0.6 mg/kg, sc qd for 1 month administered post tumor implantation; format: functional, organism-based; parameters: dose 0.6 mg/kg
# Outline: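 Two million MDA-MB-231 cells injected subcutaneously into female nude mice; once tumours palpable, compound 0.6 mg/kg or solvent given daily for one month; tumour growth followed.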
# Saccharomyces cerevisiae [5] = test: Antimicrobial activity against Saccharomyces cerevisiae BY740 expressing ribosomal protein cyh2 and harboring mutation in rpl28; format: functional, organism-based; outline: as §1
# HCC1395 = test: Anticancer activity against human HCC1395 cells after 24 hrs by [3H]thymidine incorporation assay; format: functional, cell-based
# HeLa [6] = test: Antiproliferative activity against human HeLa cells assessed as incorporation of [3H]thymidine in nuclear DNA at 2.5 uM after 24 hrs by scintillation counting; format: functional, cell-based
# Outline: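 Each of three tumour cell lines incubated with compound at 2.5 μM for 24 h, then [³H]thymidine added to monitor DNA synthesis; initial proliferation screen.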
# HeLa [7] = test: Inhibition of transcriptional activity in human HeLa cells assessed as [3H]uridine utilization after 2 hrs by scintillation counting; format: functional, cell-based
# Outline: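 HeLa cells incubated 2 h with varying compound concentrations plus [³⁵S]cysteine/methionine (translation) or [³H]uridine (transcription). Protein synthesis: scintillation counting of TCA-precipitated protein on PVDF membrane. Transcription: scintillation counting of nucleic acids bound to GF/C glass fibre filter.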
# Saccharomyces cerevisiae [8] = test: Antimicrobial activity against Saccharomyces cerevisiae BY724 expressing ribosomal protein cyh2 and harboring mutation in rpl28; format: functional, organism-based; outline: as §1
# MCF-10A = test: Anticancer activity against human MCF10A cells after 24 hrs by [3H]thymidine incorporation assay; format: functional, cell-based
# Saccharomyces cerevisiae [9] = test: Antimicrobial activity against Saccharomyces cerevisiae JB503; format: functional, organism-based; outline: as §1
# [10] = Inhibition of [32P]deacetylated phe-tRNA binding to 60S ribosome E-site by footprinting assay
compound,measurement,setting,value
C/C(=C\[C@H](C)C(=O)C[C@H](O)CC1CC(=O)NC(=O)C1)[C@@H]1OC(=O)/C=C/CC/C=C/C=C\[C@@H]1C [LACTIMIDOMYCIN],IC50,Saccharomyces cerevisiae [1],4.6 nM
same,Ratio IC50,Saccharomyces cerevisiae [2],20.5
same,Activity,MCF7,Active
same,inhibition,[3],Active
same,inhibition,[4],Active
same,Activity,MDA-MB-231,Active
same,IC50,Saccharomyces cerevisiae [5],1210 nM
same,Activity,HCC1395,Active
same,Activity,HeLa [6],inactive
same,IC50,HeLa [7],> 10000 nM
same,IC50,Saccharomyces cerevisiae [8],6530 nM
same,Activity,MCF-10A,Active
same,IC50,Saccharomyces cerevisiae [9],58 nM
same,inhibition,[10],Active
